Test results published in ChEMBL document CHEMBL4184131, “Cyclotheonellazoles A-C, Potent Protease Inhibitors from the Marine Sponge Theonella aff. swinhoei” (J Nat Prod, 2017).
In brackets after ≈: the same amount, converted by molar mass. Starred links: 1 amine or outer side, 2 acyl side, 3 side chain; linkers in the order of their positions; H or OH if unused. Positions of bridges follow the written chain, without caps; N, C: chain ends. Non-standard residues stand in square brackets, D forms with d. Residues, ends and D or L forms follow the SMILES beside them. *: point of attachment. X2 = O=C(/C=C/c1csc([C@H](Cc2ccc(O)cc2)N[*:1])n1)[*:2]; X1 = CC[C@H](C)[C@H](N[*:1])C(=O)C(=O)[*:2]; Benzoyl(4-OH) = O=C(c1ccc(O)cc1)*; Cya = N[C@@H](CS(=O)(=O)O)C(=O)O; Nva = CCC[C@H](N)C(=O)O; Abu = CC[C@H](N)C(=O)O; Dap = NC[C@H](N)C(=O)O

What was measured:
Plasmodium falciparum [1] = experiment: Antiplasmodial activity against Plasmodium falciparum assessed as inhibition of parasite growth incubated for 48 hrs by colorimetry based p-LDH assay; type: functional, organism-based
[2] = Inhibition of chymotrypsin (unknown origin) incubated for 30 mins using Suc-Gly-Gly-phenylalanine-p-nitroanilide substrate by spectrophotometry; set-up: species or system Homo sapiens
In short: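 In Tris buffer (0.6 g Tris HCl/100 mL, pH 7.5), enzyme and Suc-Gly-Gly-Phe-p-nitroanilide substrate each dissolved in buffer at 1 mg/mL. Enzyme and sample preincubated 5 min at 37 °C, then substrate added. Absorbance at 405 nm read kinetically over 30 min. Samples from 1 mg/mL DMSO stock serially diluted; IC50 fitted by four-parameter logistic model.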

[3] = Inhibition of elastase (unknown origin) incubated for 20 mins using N-Suc-Ala-Ala-Ala-p-nitroanilide substrate by spectrophotometry; set-up: species or system Homo sapiens
In short: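 Tris buffer (2.422 g Tris HCl/100 mL, pH 8.0). Enzyme stock 75 mg/mL and N-Suc-Ala-Ala-Ala-p-nitroanilide stock 0.9 mg/mL, both in buffer. Enzyme with sample preincubated 20 min at 30 °C before substrate addition. Absorbance at 405 nm followed kinetically over 20 min. Serial dilutions from 1 mg/mL DMSO stock; IC50 from four-parameter logistic fit.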

Plasmodium falciparum [4] = experiment: Antiplasmodial activity against Plasmodium falciparum; type: functional, organism-based

Row | IC50 [2] [nM] | IC50 [3] [nM] | SMILES | IC50 (Plasmodium falciparum [1]) [µg/mL] | IC50 (Plasmodium falciparum [4]) [µg/mL]
1 |  |  | CO[C@H]1C[C@H](CC[C@H](C)[C@H](O)[C@H](C)[C@H]2OC(=O)/C=C/C(C)=C/C[C@H](O)C[C@@H]3C=CC[C@@H](C[C@H](OC)[C@@H](C)[C@@H](O)C[C@@H](O)[C@H](C)[C@@H]([C@@H](C)[C@@H](O)[C@@H](C)CC[C@H]4C[C@H](OC)C[C@H](C)O4)OC(=O)/C=C/C(C)=C/C[C@H](O)C[C@@H]4C=CC[C@@H](C[C@H](OC)[C@@H](C)[C@@H](O)C[C@@H](O)[C@@H]2C)O4)O3)O[C@@H](C)C1 [Swinholide A] |  | 4.75 (≈ 3.42 µM)
2 | 2.8 | 0.1 | CC[C@H](C)[C@@H]1NC(=O)[C@H](CC(C)C)NC(=O)[C@@H](NC(=O)[C@H](C)NC(=O)CNC(=O)c2ccc(O)cc2)CNC(=O)[C@H](CS(=O)(=O)[O-])NC(=O)/C=C/c2csc(n2)[C@H](Cc2ccc(O)cc2)NC(=O)C1=O.[Na+] ({Benzoyl(4-OH)}-GA[Dap]L[X1][X2][Cya]; lactam 3-C) | > 20 | 
3 | 2.3 | 0.099 | CC[C@@H]1NC(=O)[C@@H](NC(=O)[C@H](C)NC(=O)CNC(=O)c2ccc(O)cc2)CNC(=O)[C@H](CS(=O)(=O)[O-])NC(=O)/C=C/c2csc(n2)[C@H](Cc2ccc(O)cc2)NC(=O)C(=O)[C@H]([C@@H](C)CC)NC1=O.[Na+] ({Benzoyl(4-OH)}-GA[Dap][Abu][X1][X2][Cya]; lactam 3-C) | > 20 | 

Row | SMILES | IC50 [2] [nM] | IC50 [3] [nM] | IC50 (Plasmodium falciparum [1]) [µg/mL] | IC50 (Plasmodium falciparum [4]) [µg/mL]
4 | CCC[C@@H]1NC(=O)[C@@H](NC(=O)[C@H](C)NC(=O)CNC(=O)c2ccc(O)cc2)CNC(=O)[C@H](CS(=O)(=O)[O-])NC(=O)/C=C/c2csc(n2)[C@H](Cc2ccc(O)cc2)NC(=O)C(=O)[C@H]([C@@H](C)CC)NC1=O.[Na+] ({Benzoyl(4-OH)}-GA[Dap][Nva][X1][X2][Cya]; lactam 3-C) | 0.62 | 0.034 | > 20 | 
